The values that follow come from PMC11638133 (Journal of Veterinary Internal Medicine, 2024).

The structures appear in SMILES notation.

Data set [1] is described as follows: Plasma pharmacokinetics of active drug metabolites after oral CARDALIS®. It counts as in vivo, beagle dogs. The note with it: linear mixed model, AUC over the first 24 hours, natural logarithmic scale. The gist of the method:
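Healthy purpose-bred beagles, 6 per group, were fed a low-sodium diet for 5 days, then given an oral ACE-inhibitor/mineralocorticoid-antagonist combination for 14 days at 0.25+2 mg/kg q24h, 0.25+2 mg/kg q12h or 0.5+4 mg/kg q12h. Serial Day-13 plasma was stored at −80°C, and three active metabolites were measured by LC-MS/MS. […] Dose–AUC used a linear mixed model (dog random effect, ln scale).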

The test system of data set [2] is renin‐angiotensin‐aldosterone system (RAAS). The note with it: 2 mg/kg PO q24h vs 4 mg/kg PO q24h, monotherapy; cited from earlier work.
Data set [3] has the same test system. The note with it: cited from earlier work.
[4] abbreviates: highest dose 4 times higher than lowest dose of benazepril.

`CS[C@@H]1CC2=CC(=O)CC[C@]2(C)[C@H]2CC[C@@]3(C)[C@@H](CC[C@@]34CCC(=O)O4)[C@H]12` [TMS, 7‐alpha‐thiomethylspironolactone]: the “increase in AUC for a 1 mg increase in dose” value (from here on “increase in AUC”) in data set [1] was 1.50 units.

As to `CC(=O)S[C@@H]1CC2=CC(=O)CC[C@]2(C)[C@H]2CC[C@@]3(C)[C@@H](CC[C@@]34CCC(=O)O4)[C@H]12` [spironolactone], the “Dose-dependent differences in RAAS metabolites (including aldosterone)” value in data set [2] is listed as “no dose‐dependent differences in RAAS metabolites (including aldosterone)”.

As for `CCOC(=O)[C@H](CCc1ccccc1)N[C@H]1CCc2ccccc2N(CC(=O)O)C1=O` [benazepril], in data set [3] (setting [4]), the “difference in mean ACE‐S between the highest and lowest doses” value was −59%; the “difference in mean Ang1‐7 between the highest and lowest doses” value is listed as “+47%”; the “difference in mean AngII between the highest and lowest doses” value is given as −38%. Moreover, the “lower values of AngII” value in data set [3] (highest dose studied (0.5 mg/kg) compared to the lowest dose studied (0.125 mg/kg)) is 38%.

As to `C[C@]12CCC(=O)C=C1C=C[C@@H]1[C@@H]2CC[C@@]2(C)[C@H]1CC[C@@]21CCC(=O)O1` [Canrenone, canrenone], the “increase in AUC” value in data set [1] worked out at 1.54 units.

In the case of `O=C(O)CN1C(=O)[C@@H](N[C@@H](CCc2ccccc2)C(=O)O)CCc2ccccc21` [Benazeprilat, benazeprilat], in data set [1], the “increase in AUC” value is 1.99 ng·h/mL.
